The text below walks through data of PubChem BioAssay AID623983 (Vanderbilt High Throughput Screening Facility, 2012).

This experiment has as its target G protein-activated inward rectifier potassium channel 2 (Homo sapiens) + G protein-activated inward rectifier potassium channel 3 (Homo sapiens) (UniProt P48051+Q92806). As to the kind of experiment: GIRK2/3 channel activators, Tl+ flux, dose response, cell-based, HEK-293 hGIRK2/3, thallium flux, FluoZin-2, concentration-response (AID 623983). To be noted: HEK-293 hGIRK2/3, thallium flux FluoZin-2 fluorescence; series mostly up to 30 µM. Summed up: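 Repeats: Triplicate wells | System: HEK-293 cells stably expressing human GIRK2/3 channels | Detection: FluoZin-2 fluorescence thallium flux, sampled at 1 Hz | Timing: FluoZin-2 AM loading ~60 min room temperature, compound 4 min pre-thallium | Also added: Tl+ stimulus plus EC20 glutamate | Evaluation: Post-thallium fluorescence slope as % of MPD response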

Active and inactive are the calls of the source. The rule behind the calls is not given here.

G protein-activated inward rectifier potassium channel 2 (Homo sapiens) + G protein-activated inward rectifier potassium channel 3 (Homo sapiens), sequence (P48051 whole entry, looked up): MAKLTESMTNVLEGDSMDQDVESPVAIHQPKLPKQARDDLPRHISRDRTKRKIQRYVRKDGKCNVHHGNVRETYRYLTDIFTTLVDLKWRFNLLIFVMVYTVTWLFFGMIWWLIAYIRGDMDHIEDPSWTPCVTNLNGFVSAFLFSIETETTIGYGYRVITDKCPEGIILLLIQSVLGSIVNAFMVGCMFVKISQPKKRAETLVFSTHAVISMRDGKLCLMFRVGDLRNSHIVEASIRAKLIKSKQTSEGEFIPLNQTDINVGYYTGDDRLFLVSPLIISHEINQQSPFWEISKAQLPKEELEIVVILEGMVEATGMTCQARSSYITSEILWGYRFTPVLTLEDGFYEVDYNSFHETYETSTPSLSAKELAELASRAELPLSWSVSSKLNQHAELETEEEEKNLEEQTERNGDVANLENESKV
G protein-activated inward rectifier potassium channel 2 (Homo sapiens) + G protein-activated inward rectifier potassium channel 3 (Homo sapiens), sequence (Q92806 whole entry, looked up): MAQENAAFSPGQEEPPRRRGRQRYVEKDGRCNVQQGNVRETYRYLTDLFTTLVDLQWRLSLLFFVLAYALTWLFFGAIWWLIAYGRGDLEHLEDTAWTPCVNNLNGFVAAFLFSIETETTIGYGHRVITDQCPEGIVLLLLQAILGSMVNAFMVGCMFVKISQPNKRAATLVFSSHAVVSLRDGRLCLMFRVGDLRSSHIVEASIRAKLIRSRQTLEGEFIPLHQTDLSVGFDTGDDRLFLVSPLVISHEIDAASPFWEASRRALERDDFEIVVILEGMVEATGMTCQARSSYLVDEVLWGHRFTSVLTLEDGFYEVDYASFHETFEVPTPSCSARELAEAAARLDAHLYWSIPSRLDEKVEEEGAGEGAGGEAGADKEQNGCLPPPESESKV

In the case of `Cc1cc(NC(=O)Nc2ccc(F)c(F)c2)n(-c2ccccc2)n1`, the result was inactive.
